Source: ChEMBL document CHEMBL2021842, “COMPARE analysis of the toxicity of an iminoquinone derivative of the imidazo[5,4-f]benzimidazoles with NAD(P)H:quinone oxidoreductase 1 (NQO1) activity and computational docking of quinones as NQO1 substrates” (Bioorg Med Chem, 2012)

Experiments:
[1] = Solubility of the compound in organic solvent; format: physicochemical
[2] = Aqueous solubility of the compound; format: physicochemical; settings: buffer
[3] = Cytotoxicity against human GM00637 cells assessed as reduction in mean cell viability after 72 hrs by MTT assay; format: cell-based; settings: GM00637, 72 h
Method in brief: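 SV40-transformed normal skin fibroblasts (GM00637) in MEM Eagle–Earle BSS with 15% heat-inactivated FBS, 2 mM L-glutamine, 2× amino acids and vitamins. Seeded at 10,000 cells/well and left 24 h to adhere. Ethanol-delivered compound (1% final) for 72 h at 37 °C, 5% CO₂. MTT formazan in DMSO read at 550/690 nm. Viability relative to vehicle; IC₅₀ by nonlinear regression.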

Structure (SMILES)	solubility [1]	solubility [2]	IC50 [3] [nM]
O=C1c2nc3n(c2C(=O)c2nc4n(c21)CCC4)CCC3	Insoluble	Insoluble	–
CO[C@@]12[C@H](COC(N)=O)C3=C(C(=O)C(C)=C(N)C3=O)N1C[C@@H]1N[C@@H]12 [MITOMYCIN]	–	–	460
